The record followed here is the M2OR odorant receptor database.

One assay concerns the target T1, OR51T1 (Homo sapiens) (UniProt Q8NGJ9).
T1 sequence (whole entry): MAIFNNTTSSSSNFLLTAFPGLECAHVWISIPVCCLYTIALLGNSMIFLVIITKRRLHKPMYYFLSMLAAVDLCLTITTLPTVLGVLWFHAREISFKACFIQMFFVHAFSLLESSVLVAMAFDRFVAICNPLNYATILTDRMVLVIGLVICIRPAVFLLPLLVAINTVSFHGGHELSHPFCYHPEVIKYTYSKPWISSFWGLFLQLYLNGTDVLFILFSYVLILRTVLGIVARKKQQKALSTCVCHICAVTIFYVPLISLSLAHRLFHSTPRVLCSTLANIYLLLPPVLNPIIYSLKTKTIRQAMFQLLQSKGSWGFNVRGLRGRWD
The conditions noted are these: stereoisomer not certain. Summed up:
(§1)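 Values were gathered from published papers (main text and supplementary material), with extra details requested from the original authors when needed, and checked for typos and inconsistencies. Each receptor–molecule pair is called responsive (active) if the original authors judged the measured signal statistically different from baseline, and non-responsive (inactive) otherwise. Assay methods varied by source, often transient mammalian cell-line luciferase assays. Recorded details include cell line, G-protein, co-transfected protein and tags.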
As to `CCCCCC(=O)C(C)C(C)=O` (centres undefined), the “odorant receptor agonist call” value was “inactive”.
Still for that read-out and setting: then `CCCCC(S)C(C)CO` (centres undefined), with “active”.
Same read-out and setting: with `CC(=O)c1c(C)c([N+](=O)[O-])c(C(C)(C)C)c([N+](=O)[O-])c1C` the entry was “inactive”; with `CC(CO)CS` (centres undefined), “inactive”; with `CC1CCCCCCCCCCCCC(=O)C1` (centres undefined), “inactive”.
On to `CCCCCCC=CCCC=O`, for which the “odorant receptor agonist call” value was “inactive”.
Consider `CCCCCC(S)C(C)CO` (centres undefined), for which the “odorant receptor agonist call” value is “inactive”.
Still for that read-out and setting: with `CCCCCC1CCCC(=O)O1` (centres undefined) the entry was “inactive”; with `CCC(S)C(C)CO` (centres undefined), “inactive”.

A further assay deals with T2, OR51V1 (Homo sapiens) (UniProt Q9H2C8).
T2 sequence (whole entry): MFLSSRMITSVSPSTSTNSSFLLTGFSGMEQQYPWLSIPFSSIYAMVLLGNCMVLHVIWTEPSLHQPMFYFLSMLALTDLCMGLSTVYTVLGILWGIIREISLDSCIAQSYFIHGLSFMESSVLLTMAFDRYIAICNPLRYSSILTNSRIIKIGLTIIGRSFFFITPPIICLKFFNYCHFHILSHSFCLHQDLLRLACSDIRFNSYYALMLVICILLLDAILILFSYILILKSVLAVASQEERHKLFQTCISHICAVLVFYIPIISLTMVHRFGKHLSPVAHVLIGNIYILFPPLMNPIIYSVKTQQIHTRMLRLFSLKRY
The conditions noted are these: stereoisomer not certain. The essentials: as §1
Turning to `CCCCCC(=O)C(C)C(C)=O` (centres undefined), the “odorant receptor agonist call” value is “inactive”.
Consider `CCCCC(S)C(C)CO` (centres undefined), for which the “odorant receptor agonist call” value was “inactive”.
The same measure, in the same setting: then `CC1=C(O)C(=O)C(C)O1` (centres undefined), with “inactive”; and `CC1=C(O)C(=O)OC1C` (centres undefined), with “inactive”.
For `CCCC(S)CCOC(C)=O` (centres undefined), the “odorant receptor agonist call” value was “inactive”.
On the same count and under the same terms, with `CC(=O)c1c(C)c([N+](=O)[O-])c(C(C)(C)C)c([N+](=O)[O-])c1C` the entry was “inactive”; with `CC(CO)CS` (centres undefined), “inactive”; with `Cc1cnc(C)c(C)n1`, “inactive”.
On the same count and under the same terms, with `CC1CCCCCCCCCCCCC(=O)C1` (centres undefined) the entry was “inactive”; with `CCC1OC(=O)C(O)=C1C` (centres undefined), “inactive”.
Take `CCCCCCC=CCCC=O`: the “odorant receptor agonist call” value is “inactive”.
On the same count and under the same terms, then `CCCCCC(S)C(C)CO` (centres undefined), with “inactive”; and `CC1=NC(C)C(C)S1` (centres undefined), with “inactive”.
With `CCCCCC1CCCC(=O)O1` (centres undefined), the “odorant receptor agonist call” value is “inactive”.
The same measure, in the same setting: with `CCC1OC(C)=C(O)C1=O` (centres undefined) the entry was “inactive”; with `CCC(S)C(C)CO` (centres undefined), “inactive”.

The target of another assay is T3, OR52A1 (Homo sapiens) (UniProt Q9UKL2).
T3 sequence (whole entry): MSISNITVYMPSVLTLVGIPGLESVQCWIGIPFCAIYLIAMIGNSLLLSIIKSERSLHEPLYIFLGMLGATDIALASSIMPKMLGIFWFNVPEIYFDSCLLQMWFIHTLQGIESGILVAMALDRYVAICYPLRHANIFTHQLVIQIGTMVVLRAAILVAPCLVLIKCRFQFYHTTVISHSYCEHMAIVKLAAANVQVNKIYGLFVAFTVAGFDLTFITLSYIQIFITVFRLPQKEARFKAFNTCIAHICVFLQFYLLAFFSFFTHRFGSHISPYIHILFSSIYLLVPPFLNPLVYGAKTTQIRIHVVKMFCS
The conditions noted are these: stereoisomer not certain. Summed up:
as §1
Regarding `CCCCCC(=O)C(C)C(C)=O` (centres undefined), the “odorant receptor agonist call” value was “inactive”.
With `CCCCC(S)C(C)CO` (centres undefined), the “odorant receptor agonist call” value was “inactive”.
In the case of `CC1=C(O)C(=O)C(C)O1` (centres undefined), the “odorant receptor agonist call” value is “inactive”.
Consider `CC1=C(O)C(=O)OC1C` (centres undefined), for which the “odorant receptor agonist call” value was “inactive”.
Still for that read-out and setting: then `CCCC(S)CCOC(C)=O` (centres undefined), with “inactive”; and `CC(=O)c1c(C)c([N+](=O)[O-])c(C(C)(C)C)c([N+](=O)[O-])c1C`, with “inactive”; and `CC(CO)CS` (centres undefined), with “inactive”.
Regarding `Cc1cnc(C)c(C)n1`, the “odorant receptor agonist call” value was “inactive”.
Same read-out and setting: then `CC1CCCCCCCCCCCCC(=O)C1` (centres undefined), with “inactive”.
Still for that read-out and setting: then `CCC1OC(=O)C(O)=C1C` (centres undefined), with “inactive”.
For `CCCCCCC=CCCC=O`, the “odorant receptor agonist call” value was “inactive”.
For the molecule `CCCCCC(S)C(C)CO` (centres undefined), the “odorant receptor agonist call” value was “inactive”.
On the same count and under the same terms, then `CC1=NC(C)C(C)S1` (centres undefined), with “inactive”; and `CCCCCC1CCCC(=O)O1` (centres undefined), with “inactive”.
As for `CCC1OC(C)=C(O)C1=O` (centres undefined), the “odorant receptor agonist call” value is “inactive”.
The same measure, in the same setting: then `CCC(S)C(C)CO` (centres undefined), with “inactive”.

A further assay addresses T4, OR52A4P (Homo sapiens) (UniProt A6NMU1).
T4 sequence (whole entry): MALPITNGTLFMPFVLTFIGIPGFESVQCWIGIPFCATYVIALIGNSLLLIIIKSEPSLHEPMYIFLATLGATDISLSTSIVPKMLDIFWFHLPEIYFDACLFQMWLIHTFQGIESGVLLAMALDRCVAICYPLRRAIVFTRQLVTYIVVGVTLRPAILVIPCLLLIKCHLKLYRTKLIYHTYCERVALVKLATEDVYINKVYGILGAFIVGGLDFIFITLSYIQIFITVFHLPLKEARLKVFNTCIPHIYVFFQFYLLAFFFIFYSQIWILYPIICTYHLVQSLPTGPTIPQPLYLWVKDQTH
The conditions noted are these: stereoisomer not certain. The essentials: as §1
Turning to `CCCCCC(=O)C(C)C(C)=O` (centres undefined), the “odorant receptor agonist call” value is “inactive”.
On to `CCCCC(S)C(C)CO` (centres undefined), for which the “odorant receptor agonist call” value was “inactive”.
The same measure, in the same setting: then `CC(=O)c1c(C)c([N+](=O)[O-])c(C(C)(C)C)c([N+](=O)[O-])c1C`, with “inactive”.
On to `CC(CO)CS` (centres undefined), for which the “odorant receptor agonist call” value is “inactive”.
`CC1CCCCCCCCCCCCC(=O)C1` (centres undefined): the “odorant receptor agonist call” value is “inactive”.
Still for that read-out and setting: then `CCCCCC(S)C(C)CO` (centres undefined), with “inactive”; and `CCCCCC1CCCC(=O)O1` (centres undefined), with “inactive”; and `CCC(S)C(C)CO` (centres undefined), with “inactive”.
